Test results: ChEMBL document CHEMBL3046020, “Enantioselectivity in the phytotoxicity of herbicide imazethapyr” (2009)

Assays:
Zea mays [1] = assay: Phytotoxicity in Zea mays (maize) assessed as total root length measured per plant at 100 ug/L measured 5 days post compound treatment (reference value: 12.32 +/- 1.46 cm); format: functional
Zea mays [2] = assay: Phytotoxicity in Zea mays (maize) assessed as shoot height at 800 ug/L measured 5 days post compound treatment (reference value: 6.89 +/- 0.30 cm); format: functional
Zea mays [3] = assay: Phytotoxicity in Zea mays assessed (maize) as total root length measured per plant at 800 ug/L measured 5 days post compound treatment (reference value: 12.32 +/- 1.46 cm); format: functional
Zea mays [4] = assay: Phytotoxicity in Zea mays assessed (maize) as total root length measured per plant at 400 ug/L measured 5 days post compound treatment (reference value: 12.32 +/- 1.46 cm); format: functional
Zea mays [5] = assay: Reduction of root hair growth in Zea mays (maize) seedlings at 400 ug/L measured 48 hr post dose by microscopy; format: functional, organism-based
Outline: (§1)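 Maize seedlings with primary roots about 2 mm long were moved to 0 or 400 µg L-1 S-(+)-, R-(-)- or racemic IM solution. After 48 h, root tips (border cells) and the densest root-hair zone were examined and photographed under a light microscope. Growth chamber: 12 h light, 25/20 °C, 60% RH.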

Zea mays [6] = assay: Increase in root diameter in Zea mays (maize) seedlings at 100 to 800 ug/L; format: functional, organism-based
Outline: (§2)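 Maize seedlings were grown in a chamber (12 h light, 10,000 lx, 25/20 °C, 60% RH) for five days under graded levels of S-(+)-, R-(-)- or racemic IM. Root diameter, volume, surface area and tip number were measured per plant with an automatic root scanner. Values are means ± SD of three replicates of 10 randomly selected seedlings each.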

Zea mays [7] = assay: Effect on root surface area in Zea mays (maize) seedlings at 100 to 800 ug/L; format: functional, organism-based; outline: as §2
Zea mays [8] = assay: Phytotoxicity in Zea mays (maize) assessed as root dry weight assessed per 10 plants at 200 ug/L measured 5 days post compound treatment (reference value: 42.8 +/- 0.7 mg); format: functional
Zea mays [9] = assay: Phytotoxicity in Zea mays (maize) assessed as root dry weight assessed per 10 plants at 100 ug/L measured 5 days post compound treatment (reference value: 42.8 +/- 0.7 mg); format: functional
Zea mays [10] = assay: Effect on root volume in Zea mays (maize) seedlings at 100 to 800 ug/L; format: functional, organism-based; outline: as §2
Zea mays [11] = assay: Phytotoxicity in Zea mays (maize) assessed as shoot dry weight assessed per 10 plants at 100 ug/L measured 5 days post compound treatment (reference value: 101.2 +/- 4.5 mg); format: functional
Zea mays [12] = assay: Phytotoxicity in Zea mays (maize) assessed as root dry weight assessed per 10 plants at 800 ug/L measured 5 days post compound treatment (reference value: 42.8 +/- 0.7 mg); format: functional
Zea mays [13] = assay: Phytotoxicity in Zea mays (maize) assessed as shoot dry weight assessed per 10 plants at 400 ug/L measured 5 days post compound treatment (reference value: 101.2 +/- 4.5 mg); format: functional
Zea mays [14] = assay: Phytotoxicity in Zea mays (maize) assessed as shoot height at 400 ug/L measured 5 days post compound treatment (reference value: 6.89 +/- 0.30 cm); format: functional
Zea mays [15] = assay: Phytotoxicity in Zea mays (maize) assessed as root dry weight assessed per 10 plants at 400 ug/L measured 5 days post compound treatment (reference value: 42.8 +/- 0.7 mg); format: functional
Zea mays [16] = assay: Phytotoxicity in Zea mays (maize) assessed as shoot height at 100 ug/L measured 5 days post compound treatment (reference value: 6.89 +/- 0.30 cm); format: functional
Zea mays [17] = assay: Phytotoxicity in Zea mays assessed (maize) as total root length measured per plant at 200 ug/L measured 5 days post compound treatment (reference value: 12.32 +/- 1.46 cm); format: functional
Zea mays [18] = assay: Phytotoxicity in Zea mays (maize) assessed as shoot height at 200 ug/L measured 5 days post compound treatment (reference value: 6.89 +/- 0.30 cm); format: functional
Zea mays [19] = assay: Phytotoxicity in Zea mays (maize) assessed as shoot dry weight assessed per 10 plants at 200 ug/L measured 5 days post compound treatment (reference value: 101.2 +/- 4.5 mg); format: functional
Zea mays [20] = assay: Phytotoxicity in Zea mays (maize) assessed as shoot dry weight assessed per 10 plants at 800 ug/L measured 5 days post compound treatment (reference value: 101.2 +/- 4.5 mg); format: functional
Zea mays [21] = assay: Reduction in root tips in Zea mays (maize) seedlings at 100 to 800 ug/L; format: functional, organism-based; outline: as §2
Zea mays [22] = assay: Reduction in root tips in Zea mays (maize) seedlings at 100 ug/L; format: functional, organism-based; outline: as §2
Zea mays [23] = assay: Induction of ultrastructure damage of root tip statocytes in Zea mays seedlings (maize) assessed as dictyosomers swelling at 400 ug/L measured 48 hr post dose by transmission electron microscopy; format: functional, organism-based
Outline: (§3)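 Maize seeds surface-sterilized in 10% NaOCl for 10 min, soaked 12 h, germinated on moist gauze. Root-tip sections of 1-3 mm were fixed in 4% glutaraldehyde, postfixed in OsO4 and embedded in Spurr's resin. 80 nm sections were viewed by TEM at 60 kV.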

Zea mays [24] = assay: Induction of ultrastructure damage of root tip statocytes in Zea mays (maize) seedlings at 400 ug/L measured 48 hr post dose by transmission electron microscopy; format: functional, organism-based; outline: as §3
Zea mays [25] = assay: Induction of ultrastructure damage of root tip statocytes in Zea mays (maize) seedlings assessed as reduction in starch grain size at 400 ug/L measured 48 hr post dose by transmission electron microscopy; format: functional, organism-based; outline: as §3
Zea mays [26] = assay: Induction of ultrastructure damage of root tip statocytes in Zea mays (maize) seedlings assessed as destruction of mitochondria envelope membranes at 400 ug/L measured 48 hr post dose by transmission electron microscopy; format: functional, organism-based; outline: as §3
Zea mays [27] = assay: Induction of ultrastructure damage of root tip statocytes in Zea mays (maize) seedlings assessed as induction of cell wall thickening at 400 ug/L measured 48 hr post dose by transmission electron microscopy; format: functional, organism-based; outline: as §3
Zea mays [28] = assay: Reduction of sloughing of border cells from root tips in Zea mays (maize) seedlings at 400 ug/L measured 48 hr post dose by microscopy; format: functional, organism-based; outline: as §1
Zea mays [29] = assay: Induction of ultrastructure damage of root tip statocytes in Zea mays (maize) seedlings assessed as reduction in organelle size at 400 ug/L measured 48 hr post dose by transmission electron microscopy; format: functional, organism-based; outline: as §3
Zea mays [30] = assay: Effect on cell organelles in root tip statocytes in Zea mays (maize) seedlings at 400 ug/L measured 48 hr post dose by transmission electron microscopy; format: functional, organism-based; outline: as §3

Row | SMILES | Activity (Zea mays [1]) [cm] | Activity (Zea mays [2]) [cm] | Activity (Zea mays [3]) [cm] | Activity (Zea mays [4]) [cm] | Activity (Zea mays [5]) | Activity (Zea mays [6]) | Activity (Zea mays [7]) | Activity (Zea mays [8]) [mg] | Activity (Zea mays [9]) [mg] | Activity (Zea mays [10]) | Activity (Zea mays [11]) [mg] | Activity (Zea mays [12]) [mg] | Activity (Zea mays [13]) [mg] | Activity (Zea mays [14]) [cm] | Activity (Zea mays [15]) [mg] | Activity (Zea mays [16]) [cm] | Activity (Zea mays [17]) [cm] | Activity (Zea mays [18]) [cm] | Activity (Zea mays [19]) [mg] | Activity (Zea mays [20]) [mg] | also measured
1 | CCc1cnc(C2=NC(C)(C(C)C)C(=O)N2)c(C(=O)O)c1 (racemic) [IMAZETHAPYR] | 8.1 | 4 | 5.2 | 5.5 | Non-toxic | Toxic | Toxic | 34.6 | 36.1 | Toxic | 92.4 | 29 | 83.3 | 4.6 | 26.4 | 6.3 | 7.4 | 6.2 | 107.8 | 73.4 | Activity (Zea mays [21]): Toxic
2 | CCc1cnc(C2=N[C@](C)(C(C)C)C(=O)N2)c(C(=O)O)c1 [R-(-)-IMAZETHAPYR] | 7.7 | 3.4 | 4.8 | 4.9 | Toxic | Toxic | Toxic | 30.5 | 33.8 | Toxic | 90.3 | 25.2 | 61.4 | 3.9 | 25.7 | 6.2 | 6.4 | 5.9 | 91.9 | 57.1 | Activity (Zea mays [22]): Toxic; Activity (Zea mays [23]): Toxic; Activity (Zea mays [24]): Toxic; Activity (Zea mays [25]): Toxic; Activity (Zea mays [26]): Toxic; Activity (Zea mays [27]): Toxic; Activity (Zea mays [28]): Toxic; Activity (Zea mays [29]): Toxic; Activity (Zea mays [21]): Toxic
3 | CCc1cnc(C2=N[C@@](C)(C(C)C)C(=O)N2)c(C(=O)O)c1 [S-(+)-IMAZETHAPYR] | 9.4 | 5.1 | 6.1 | 7.2 | Non-toxic | Non-toxic | Toxic | 35.1 | 36.6 | Toxic | 100 | 29.6 | 85.4 | 5.7 | 30.3 | 6.5 | 8.9 | 6.3 | 101.3 | 75.6 | Activity (Zea mays [22]): Non-toxic; Activity (Zea mays [24]): Non-toxic; Activity (Zea mays [25]): Non-toxic; Activity (Zea mays [30]): Non-toxic; Activity (Zea mays [21]): Toxic
